Screens (PubChem BioAssay)
The list is not random: actives were taken first. Their share in the collection is about 3%.
HSF1 activator – increases HSF-1 driven luciferase reporter signal. NIH3T3-HGL HSF-1 luciferase reporter, MG132, 8 h; 100% = twice DMSO control signal. 300,000 tested, 1.7% active. AID 504408. activation, % at 9 µM;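 active = mean replicate activation of at least 50% with a set share of replicates each reaching 50%; inconclusive = only one of those two conditions met; inactive = mean below 50% and too few replicates reaching it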;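 also: 0% = median of the neutral control wells and 100% = twice that signal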
T cruzi inh – T. cruzi replication inhibition | T. cruzi beta-gal in NIH3T3, luminescence, 90 h | inhibition, % (no concentration beside the values) | 300,000 tested, 1.4% active | AID 1885;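 active = mean inhibition across valid replicates above about 55%, limit read from the data; inconclusive = mean below that limit but half or more replicates reach it; inactive = mean below it, under half of replicates reach it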;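 also: signal also drops with host cell toxicity which is not excluded here; 0% = plate median of DMSO wells and 100% = zero luminescence signal; higher percent means less beta-gal luminescence so fewer parasites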
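Assay system: NIH/3T3 host cells with β-galactosidase reporter T. cruzi; input: 5,000 host fibroblasts per well; compound: single 50 nL compound addition per well in DMSO; timing: ≥90 h infection period, 3 h prior cell attachment; measured by: GalScreen β-gal luminescence, detergent lysis, 60 min; evaluation: percent inhibition of parasite-derived β-gal signal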
PfHsp90 yeast 2 – growth inhibition of yeast expressing Plasmodium Hsp90; S. cerevisiae expressing PfHsp90, BacTiter-Glo ATP, 48 h; yeast lacking PDR1 and PDR3 efflux regulators; 310,000 tested, 0.32% active; inhibition, % at 9.4 µM;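 active = every replicate shows inhibition above about 80%, whatever the replicate mean, limit read from the data; inconclusive = mean inhibition reaches the set limit but some replicate falls short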;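 also: 0% = DMSO neutral controls and 100% = 20 µM radicicol positive controls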
CaV13 ICDI inh – Primary screen for inhibitors of IQ motif and Ca2+-dependent inactivation inhibitor domain binding in CACNA1D, Förster resonance energy transfer in living cells, …; 340,000 tested, 0.098% active; HEK cells, CFP/YFP FRET ICDI-IQ, plate reader, 10 min; percent FRET-ratio fall versus neutral wells; inhibition, % at 12.3 µM;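 active = mean replicate inhibition of at least 30% and at least 1% of replicates passing that level; inconclusive = only one of the two criteria is met; inactive = neither criterion is met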;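 also: 0% = median of the neutral control wells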
PvdQ inh – blocks Pseudomonas aeruginosa PvdQ acylase activity; purified PvdQ acylase, fluorescence plate reader; inhibition, % at 10 µM; 340,000 tested, 0.063% active; AID 488965; in the data active = inhibition above about 30%, passing the limit was not always enough; inconclusive = no clear call, values can overlap the other calls;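 also: 0% = vehicle neutral wells and 100% = reference inhibitor wells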
Glyco luc inh – N-linked glycosylation inhibition; D54 ERlucT glycosylation luciferase reporter, 24 h; percent of 100 nM tunicamycin response; reporter increase, % at 12.5 µM; 360,000 tested, 0.23% active;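 active = mean luciferase reporter signal, scaled so untreated is 0 and the glycosylation-blocking control 100, at or above a set limit in every replicate; inconclusive = mean reaches the limit but not every replicate does; inactive = mean below the limit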;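 also: luciferase carries N-glycosylation sites so blocking glycosylation raises the light; 0% = median of neutral control wells and 100% = median of 100 nM tunicamycin wells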
An asterisk follows results filed as active; ? = inconclusive; . = no result given.

SMILES | HSF1 activator | T cruzi inh | PfHsp90 yeast 2 | CaV13 ICDI inh | PvdQ inh | Glyco luc inh
OCC[C@@H]1C[C@H](O)[C@@H](O)[C@@]2(OCc3ccc(CO)cc32)O1 | . | . | . | -11.2 | . | -1.0
CSc1ccc(OC2(C)CCN(Cc3ccc(-c4ccccn4)cc3)C2)cc1 (centres undefined) | . | . | . | -3.9 | . | -6.0
C[C@@H]1CCCCO[C@@H](CN(C)C(=O)CCC(F)(F)F)[C@@H](C)CN([C@H](C)CO)C(=O)c2cc(NS(=O)(=O)c3cccs3)ccc2O1 | . | . | . | -5.9 | . | .
COC(=O)Cn1nnnc1-c1nc2cc(C)c(C)cc2[nH]c1=O | . | . | . | -7.5 | . | .
CN(C)CCCN(C(=O)c1ccc(S(=O)(=O)N(C)Cc2ccccc2)cc1)c1nc2c(F)cccc2s1 | 13.4 | 36.0 | -0.7 | -2.5 | -1.3 | -5.5
CC(=O)Nc1ccc(/C(C)=N/Nc2nc(Nc3ccccc3)nc(N3CCOCC3)n2)cc1 | 2.1 | 67.0* | -35.7 | -4.3 | -10.2 | -8.8
CCC1SC(CC)C(=O)N(CC(=O)Nc2ccc3c(c2)OCO3)C1=O (centres undefined) | 52.6* | 0.7 | 6.2 | -7.2 | -2.2 | 1.7
CN1CCSc2ccc(C(=O)Nc3cccc(F)c3)cc21 | 159.8* | 9.4 | 23.0 | -5.1 | -13.6 | -11.4
Cc1ccc(Nc2c(-c3ccccn3)nc3cc(C)ccn23)cc1 | -16.6 | 76.3* | 4.5 | -1.4 | 6.4 | -1.2
O=C(/C=C/c1ccccn1)c1cc(Br)ccc1O | 10.3 | -5.5 | 104.2* | -5.9 | 3.0 | 11.1
Fc1ccccc1Cc1noc(CN2CCN(Cc3ccc4c(c3)OCO4)CC2)n1 | -2.7 | 59.9* | 19.0 | -2.2 | -12.9 | 1.6
CN(C)c1ccc(C=Nc2ccccc2C(N)=O)cc1 | . | . | 42.9 | -4.1 | -12.1 | -21.4
CC1(C(=O)Nc2ccc3c(c2)OCO3)CCN1C(=O)CC1CC1 (centres undefined) | . | . | . | -5.5 | . | 0.1
Cc1ccc(NC(=S)c2nc3ccccc3[nH]2)c(C)c1 | 72.2* | 22.8 | -72.3 | -3.3 | -13.3 | -12.0
COc1cc(/C=C(\C#N)C(=O)NC2CCCCC2C)ccc1OS(=O)(=O)c1ccc(C)cc1 (centres undefined) | 64.1* | 45.9 | -19.7 | -4.5 | 2.3 | 1.8
Cc1cccc(CSc2cccc3cccnc23)c1 | 288.4* | 70.1* | . | -7.4 | 5.4 | -8.6
CCOc1ncccc1C(=O)N1CCN(c2cc(Cl)ccc2C)CC1 | -13.0 | -38.1 | -3.0 | -11.2 | -14.3 | 30.2*
Clc1cccc(CNc2nc(-c3cccnc3)nc3ccccc23)c1 | 23.3 | 62.7* | 22.6 | -1.4 | 1.1 | 3.1
CC1(C(=O)Nc2ccc(F)c(Cl)c2)Cc2c(-c3ccc(C(N)=O)cc3)ccnc2O1 (centres undefined) | . | . | . | -5.8 | . | -6.5
COc1ccc(CCNCc2c(OC)ccc3ccccc23)cc1OC | 5.9 | 6.0 | -7.1 | -1.8 | -22.3 | 2.7
Cc1nn(-c2cc(N3CCCCCC3)ccc2[N+](=O)[O-])c(=O)c2ccccc12 | -4.4 | 24.6 | -47.4 | -8.5 | -2.9 | 1.9
CCOC(=O)C1=C(c2ccccc2)Nc2ncnn2C1c1ccc(OC)c(OC)c1OC (centres undefined) | 15.6 | 55.9* | -7.1 | 1.8 | -9.8 | 0.5
O=C(COc1ccccc1)N/N=C/c1cc2c(cc1[N+](=O)[O-])OCO2 | -7.8 | -4.7 | -32.2 | -2.1 | -5.2 | 3.9
O=C(CSCc1ccc(F)cc1)N1CCN(c2ccc(F)cc2)CC1 | 4.9 | 3.2 | . | -3.5 | -13.0 | -1.6
COC(=O)C[C@H]1CC[C@@H](NC(=O)C2CC2)[C@@H](CO)O1 | . | . | . | -5.7 | . | .
SMILES | HSF1 activator | T cruzi inh | PfHsp90 yeast 2 | CaV13 ICDI inh | PvdQ inh | Glyco luc inh
O=C(NNc1ccccc1)C(=O)NNS(=O)(=O)c1ccc([N+](=O)[O-])cc1 | 0.1 | 61.1* | -19.7 | 21.9 | -1.3 | 3.1
COc1ccc(NC(=O)c2cc(-c3cc(F)ccc3OCC3CCCO3)n[nH]2)c(C)c1 (centres undefined) | . | . | . | -5.9 | . | -6.7
COc1ccc(S(=O)(=O)NCc2ccc3c(c2)OCO3)cc1C | 5.1 | -19.5 | 15.7 | -8.3 | 12.9 | 3.3
CN(C)CCCN(C(=O)c1ccco1)c1nc2c(F)cccc2s1 | 3.0 | ? | 2.3 | -6.1 | -0.1 | 6.5
COc1ccc(NC(=O)c2ccc3c(=O)n(-c4ccc(OC)cc4OC)c(=S)[nH]c3c2)c(OC)c1 | -0.8 | 9.0 | 0.8 | -5.7 | -8.8 | -1.5
COc1cc(OC)cc(C(=O)N2CCN(C(=O)c3ccc(OC)c(OC)c3)CC2)c1 | -5.6 | -4.8 | -5.3 | -4.3 | -12.8 | 5.2
CC1=NN(c2ccc(C)cc2C)C(=O)C1C(c1ccccc1)C1C(=O)N(c2ccc(C)cc2C)N=C1C (centres undefined) | 63.9* | 0.2 | -37.5 | . | -6.2 | 0.5
Cc1cc(C([O-])=C(C(=S)Nc2ccc(F)cc2)[n+]2ccccc2)c(C)n1-c1ccc(F)cc1 | . | . | 0.7 | -9.6 | -16.5 | -6.5
Cc1ccc2c(CN3CCN(Cc4ccccc4)CC3)cc(=O)oc2c1 | 8.2 | 58.5* | 12.2 | -18.2 | 8.9 | 0.7
C[C@@H]1ON(C)[C@H]2C[C@H]3c4[nH]c5c(-c6cccc(F)c6)cccc5c4CCN3C(=O)[C@@H]12 | . | . | . | -4.3 | . | .
CCOc1ccc(/C=N/NC(=O)c2[nH]ncc2Br)c(O)c1 | 46.1 | 54.8* | 6.1 | -4.6 | -33.1 | -13.0
C[C@H](CO)N1C[C@H](C)[C@@H](CN(C)C(=O)Nc2ccc(N3CCN(C)CC3)cc2)OCc2cn(nn2)CCCC1=O | . | . | . | -4.8 | . | .
Cc1ccc(NC(=O)CSc2ncccc2C(=O)Oc2cccc([N+](=O)[O-])c2)cc1Cl | 82.2* | -5.9 | 6.0 | -2.3 | -8.0 | 10.2
C/C(=N\Nc1cc(N2CCOCC2)nc(C)n1)c1ccc(F)cc1 | -2.4 | 37.1 | -4.4 | -2.6 | -16.1 | -7.7
Cc1nn(Cc2ccccc2)c(C)c1NC(=O)Cn1nc([N+](=O)[O-])c(Cl)c1C | 25.3 | 16.6 | 7.3 | . | -5.5 | 0.2
CN(C)/N=C/C=C1\CCC/C(=C\c2ccc(F)c(F)c2)C1=O | 115.5* | -21.1 | 23.0 | -5.4 | -1.8 | 32.3*
Cc1ccc2cc(CNC[C@H]3O[C@@H](n4cc(C)c(=O)[nH]c4=O)C[C@@H]3O)c(N3CCOCC3)nc2c1 | . | . | . | -2.9 | . | 1.2
Cc1nn(Cc2ccccc2)c(C)c1NC(=O)c1ccc([N+](=O)[O-])cc1[N+](=O)[O-] | -1.9 | 56.0* | -5.5 | -4.6 | -1.8 | 3.4
C[C@@H]1CN([C@@H](C)CO)C(=O)CCCn2nncc2CO[C@H]1CN(C)Cc1ccc(O)cc1 | . | . | . | -10.7 | . | .
C=CSc1sc(Cl)c(N2CCOCC2)c1[N+](=O)[O-] | 2.8 | -12.0 | -9.6 | -4.4 | 2.6 | -2.6
Cc1cccc(OCC(=O)O/N=C(\N)c2ccccn2)c1C | 12.7 | 6.5 | 5.0 | -4.2 | -11.7 | -3.2
COc1ccccc1-c1csc(C(NC(C)=O)c2ccccc2)n1 (centres undefined) | . | . | . | -9.6 | . | 41.7*
CC(/C=N/NC(=O)c1sc(N)nc1C)=C\c1ccccc1 | 74.7* | -1.6 | 1.9 | -1.8 | -10.6 | 1.8
CCOC(=O)[C@]12CCCC=C1N(Cc1ccco1)C(=O)[C@H](CC(=O)NCC13CC4CC(CC(C4)C1)C3)C2 | . | . | . | -7.8 | . | .
